Legend:
[1] = Area under curve for the compound was determined in rats after 2 mg/kg oral dose; assay type: ADME, organism-based; set-up: dose 2 mg/kg, route oral; conditions: rat, in vivo
[2] = Oral bioavailability in rat (dose 2 mg/kg); assay type: ADME, organism-based; conditions: in vivo
[3] = Half life in rats after 1 mg/kg intravenous dose; conditions: rat, in vivo
[4] = Plasma clearance in rats after 1 mg/kg intravenous dose; conditions: rat; for clearance: plasma
[5] = Metabolic stability as percent of drug remaining after incubation with human liver S9 for 30 min was determined; assay type: ADME, subcellular, Liver S9 fraction; conditions: for remaining at 0.5 h: liver S9, read-out: Activity
Summary of the method: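 Incubation with human liver S9 (2 mg/mL) plus NADPH for 30 min, read as percent parent remaining. A standard was run in every assay, and data were accepted only if the standard fell within ±5% of its historical mean.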

[6] = Bioavailability in dog after 4 mg/kg oral dose; assay type: ADME, organism-based, Canis lupus familiaris; conditions: in vivo
[7] = Area under curve for the compound was determined in dog after 4 mg/kg oral dose; assay type: ADME, organism-based, Canis lupus familiaris; set-up: dose 4 mg/kg, route oral; conditions: in vivo
[8] = Half life in dog after 1 mg/kg intravenous dose; conditions: in vivo
[9] = Plasma clearance in dog after 1 mg/kg intravenous dose; conditions: in vivo
[10] = Bioavailability in dog after 5 mg/kg oral dose; assay type: ADME, organism-based, Canis lupus familiaris; conditions: in vivo
[11] = Area under curve for the compound was determined in dog after 5 mg/kg oral dose; assay type: ADME, organism-based, Canis lupus familiaris; set-up: dose 5 mg/kg, route oral; conditions: in vivo
[12] = Half life in dog after 1 mg/kg intravenous dose; conditions: in vivo; remark: listed apart in the source
[13] = Plasma clearance in dog after 1 mg/kg intravenous dose; conditions: in vivo; remark: listed apart in the source

| SMILES | remaining at 0.5 h [5] | other results |
| --- | --- | --- |
| Cc1nc2cc(OC[C@H](O)CN3CCN(CC(=O)Nc4c(C)cccc4C)CC3)ccc2s1 | – | AUC [1]: 30.5 ng·h/mL; F [2]: 19%; half-life [3]: 1.4 h; Plasma clearance ([4]; in vivo): 54.5 mL/min/kg |
| Cc1nc2cc(OC[C@H](O)CN3CCN(Cc4noc(-c5ccc(Cl)cc5Cl)n4)C[C@@H]3C)ccc2s1 (stereo in doubt; 31) | 17% | – |
| Cc1nc2cc(OC[C@H](O)CN3CCN(Cc4nc(-c5ccc(C(F)(F)F)cc5)sc4C)CC3)ccc2s1 | 40% | – |
| Cc1nc2cc(OC[C@H](O)CN3CCN(Cc4nnc(-c5ccc(Cl)cc5)o4)CC3)ccc2s1 | 34% | – |
| Cc1nc2cc(OC[C@H](O)CN3CCN(Cc4coc(-c5ccc(C(F)(F)F)cc5)n4)CC3)ccc2s1 | 43% | – |
| Cc1nc2cc(OC[C@H](O)CN3CCN(Cc4nc(-c5ccc(C(C)C)cc5)no4)CC3)ccc2s1 | 21% | – |
| Cc1cccc(-c2nc(CN3CCN(C[C@@H](O)COc4ccc5sc(C)nc5c4)CC3)no2)c1 | 31% | – |
| COc1ccc(-c2nc(CN3CCN(C[C@@H](O)COc4ccc5sc(C)nc5c4)CC3)no2)cc1 | 39% | – |
| Cc1nc2cc(OC[C@H](O)CN3CCN(Cc4nc(-c5ccc(Cl)cc5)no4)CC3)ccc2s1 | 66% | – |
| Cc1nc2cc(OC[C@H](O)CN3CCN(Cc4noc(-c5ccc(Cl)cc5Cl)n4)C[C@@H]3C)ccc2s1 (stereo in doubt; 32) | – | Activity ([5]; s9, 0.5 h, 0.5 h): 30% |
| Cc1nc2cc(OC[C@H](O)CN3CCN(Cc4noc(-c5ccc(Cl)cc5)n4)CC3)ccc2s1 | 48% | – |
| Cc1nc2cc(OC[C@H](O)CN3CCN(Cc4noc(-c5cccc(Cl)c5)n4)CC3)ccc2s1 | 38% | – |
| Cc1nc2cc(OC[C@H](O)CN3CCN(Cc4noc(-c5ccc(Cl)c(Cl)c5)n4)CC3)ccc2s1 | 30% | – |
| Cc1nc2cc(OC[C@H](O)CN3CCN(Cc4noc(-c5ccc(C(F)(F)F)cc5)n4)CC3)ccc2s1 | 74% | Bioavailabiility [6]: 93%; AUC [7]: 1776 ng·h/mL; AUC ([1]; read-out: AUC): 282 ng·h/mL; bioavailability [2]: 38%; half-life [8]: 13.6 h; half-life [3]: 3.2 h; Plasma clearance [9]: 12.2 mL/min/kg; clearance [4]: 22.5 mL/min/kg |
| Cc1nc2cc(OC[C@H](O)CN3CCN(Cc4noc(-c5ccc(C#N)cc5)n4)CC3)ccc2s1 | 56% | – |
| Cc1nc2cc(OC[C@H](O)CN3CCN(Cc4noc(-c5ccc(C(F)(F)F)cc5)n4)C[C@@H]3C)ccc2s1 | 43% | Bioavailabiility [10]: 30%; AUC [11]: 1093 ng·h/mL; AUC ([1]; read-out: AUC): 253 ng·h/mL; bioavailability [2]: 29%; half-life [12]: 65 h; half-life [3]: 4 h; Plasma clearance [13]: 4.6 mL/min/kg; clearance [4]: 19.7 mL/min/kg |
| Cc1nc2cc(OC[C@H](O)CN3CCN(Cc4noc(-c5cccc(F)c5)n4)CC3)ccc2s1 | 42% | – |
| Cc1nc2cc(OC[C@H](O)CN3CCN(Cc4nc(-c5ccc(C(C)(C)C)cc5)no4)CC3)ccc2s1 | 39% | – |
| Cc1nc2cc(OC[C@H](O)CN3CCN(Cc4noc(-c5ccc(F)cc5)n4)CC3)ccc2s1 | 50% | – |
| Cc1nc2cc(OC[C@H](O)CN3CCN(Cc4noc(-c5ccc(Cl)cc5Cl)n4)CC3)ccc2s1 | 33% | – |
| Cc1nc2cc(OC[C@H](O)CN3CCN(Cc4noc(-c5ccc(C(C)(C)C)cc5)n4)CC3)ccc2s1 | 18% | – |
| Cc1nc2cc(OC[C@H](O)CN3CCN(Cc4nc(-c5ccc(Cl)cc5Cl)no4)CC3)ccc2s1 | 29% | – |
| Cc1nc2cc(OC[C@H](O)CN3CCN(Cc4nc(-c5ccc(C(F)(F)F)cc5)no4)CC3)ccc2s1 | 72% | – |
| Cc1nc2cc(OC[C@H](O)CN3CCN(Cc4nnc(-c5ccc(C(C)(C)C)cc5)o4)CC3)ccc2s1 | 25% | – |
| Cc1nc2cc(OC[C@H](O)CN3CCN(Cc4nc(-c5ccc(Cl)c(Cl)c5)no4)CC3)ccc2s1 | 36% | – |
| Cc1nc2cc(OC[C@H](O)CN3CCN(Cc4noc(-c5ccc(C(C)C)cc5)n4)CC3)ccc2s1 | 31% | – |
| Cc1nc2cc(OC[C@H](O)CN3CCN(Cc4nnc(-c5ccc(C(F)(F)F)cc5)o4)CC3)ccc2s1 | 49% | – |
| Cc1nc2cc(OC[C@H](O)CN3CCN(Cc4csc(-c5ccc(C(F)(F)F)cc5)n4)CC3)ccc2s1 | 40% | – |

From ChEMBL document CHEMBL1138718, “CVT-4325: a potent fatty acid oxidation inhibitor with favorable oral bioavailability” (Bioorg Med Chem Lett, 2004)
